Test results: ChEMBL document CHEMBL1123352, “Anticonvulsant activity of 2- and 3-aminobenzanilides” (J Med Chem, 1986)
The source made the active and inactive calls. The rule behind the calls is not given here.

Legend:
Mus musculus [1] = test: Anticonvulsant activity against maximal electroshock (MES) induced seizures in mice 30 minutes after ip administration of 300 mg/kg; A=Active; assay type: functional, organism-based; set-up: dose 300 mg/kg
In short: (§1)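 Male Carworth Farms No. 1 mice were dosed ip with compound in 30% polyethylene glycol 400, at 30, 100 and 300 mg/kg and sometimes 600 mg/kg, and tested 30 min and 4 h later. A drop of 0.9% saline went in the eye, then 60-cycle AC at 50 mA was given for 0.2 s via corneal electrodes. Protection meant abolition of hind limb tonic extension.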

Mus musculus [2] = test: Anticonvulsant activity against maximal electroshock (MES) induced seizures in mice 4 hours after ip administration of 600 mg/kg; A=Active; assay type: functional, organism-based; set-up: dose 600 mg/kg; in short: as §1
Mus musculus [3] = test: Anticonvulsant activity against subcutaneous pentylenetetrazole induced convulsions in mice 30 min after ip administration of 600 mg/kg.; assay type: functional, organism-based; set-up: dose 600 mg/kg
In short: (§2)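 Male Carworth Farms No. 1 mice were dosed ip with compound in 30% PEG 400, at 30–600 mg/kg, and read at 30 min and 4 h. Pentylenetetrazole was given at 85 mg/kg as a 0.5% solution sc in the posterior midline. Protection meant no single episode of clonic spasms lasting at least 5 s over a 30-min observation.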

Mus musculus [4] = test: Anticonvulsant activity against subcutaneous pentylenetetrazole induced convulsions in mice 4 hr after ip administration of 600 mg/kg.; assay type: functional, organism-based; set-up: dose 600 mg/kg; in short: as §2
Mus musculus [5] = test: Compound was tested for toxicity by rotarod assay method in mice after intraperitoneal administration after 4 hours at 600 mg/kg; no activity; assay type: organism-based; set-up: dose 600 mg/kg, route intraperitoneal; settings: in vivo, ip
Mus musculus [6] = test: Compound was tested for toxicity by rotarod assay method in mice 30 min after ip administration of 600 mg/kg; no activity; assay type: organism-based; set-up: dose 600 mg/kg, route intraperitoneal; settings: in vivo, 0.5 h
Mus musculus [7] = test: Anticonvulsant activity against maximal electroshock (MES) induced seizures in mice 30 minutes after ip administration of 600 mg/kg; NA=No activity; assay type: functional, organism-based; set-up: dose 600 mg/kg; in short: as §1
Mus musculus [8] = test: Anticonvulsant activity against maximal electroshock (MES) induced seizures in mice 4 hours after ip administration of 600 mg/kg.; assay type: functional, organism-based; set-up: dose 600 mg/kg; in short: as §1
Mus musculus [9] = test: Anticonvulsant activity against subcutaneous pentylenetetrazole induced convulsions in mice 4 hours after ip administration of 600 mg/kg; No=No activity; assay type: functional, organism-based; set-up: dose 600 mg/kg; in short: as §2
Mus musculus [10] = test: Compound was tested for toxicity by rotarod assay method in mice 30 min after ip administration at 600 mg/kg; no activity; assay type: organism-based; set-up: dose 600 mg/kg, route intraperitoneal; settings: in vivo, 0.5 h
Mus musculus [11] = test: Compound was tested for toxicity by rotarod assay method in mice 4 hours after ip administration at 600 mg/kg; no activity; assay type: organism-based; set-up: dose 600 mg/kg, route intraperitoneal; settings: in vivo
Mus musculus [12] = test: Anticonvulsant activity against maximal electroshock (MES) induced seizures in mice 30 minutes after ip administration of 600 mg/kg; A=Active; assay type: functional, organism-based; set-up: dose 600 mg/kg; in short: as §1
Mus musculus [13] = test: Anticonvulsant activity against sc pentylenetetrazole induced convulsions in mice 30 minutes after ip administration of 600 mg/kg; A=Active; assay type: functional, organism-based; set-up: dose 600 mg/kg; in short: as §2
Mus musculus [14] = test: Compound was tested for toxicity by rotarod assay method in mice 30 min after ip administration of 600 mg/kg; A=Active; assay type: organism-based; set-up: dose 600 mg/kg, route intraperitoneal; settings: in vivo, 0.5 h
Mus musculus [15] = test: Compound was tested for toxicity by rotarod assay method in mice 4 hours after ip administration of 600 mg/kg; NA=No activity; assay type: organism-based; set-up: dose 600 mg/kg, route intraperitoneal; settings: in vivo
Mus musculus [16] = test: Anticonvulsant activity against maximal electroshock (MES) induced seizures in mice 30 minutes after ip administration of 100 mg/kg; A=Active; assay type: functional, organism-based; set-up: dose 100 mg/kg; in short: as §1
Mus musculus [17] = test: Anticonvulsant activity against maximal electroshock (MES) induced seizures in mice 4 hours after ip administration of 300 mg/kg; A=Active; assay type: functional, organism-based; set-up: dose 300 mg/kg; in short: as §1
Mus musculus [18] = test: Anticonvulsant activity against sc pentylenetetrazole-induced convulsions in mice 30 minutes after ip administration of 300 mg/kg; A=Active; assay type: functional, organism-based; set-up: dose 300 mg/kg; in short: as §2
Mus musculus [19] = species on record: Mus musculus; test: Anticonvulsant activity against maximal electroshock (MES)-induced seizures in mice; assay type: functional; in short: as §1
[20] = Compound for toxicity by rotarod assay method in mice after administration; assay type: organism-based; settings: mouse, in vivo
In short: (§3)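 Neurologic deficit was tested in male Carworth Farms No. 1 mice 30 min and 4 h after ip dosing in 30% PEG 400, at 30–600 mg/kg. Each mouse was placed on a 1-in.-diameter knurled plastic rod turning at 6 rpm. Toxicity meant failing to stay on the rod for 1 min.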

Mus musculus [21] = test: Compound was tested for toxicity by rotarod assay method in mice 30 min after ip administration of 300 mg/kg; A=Active; assay type: organism-based; set-up: dose 300 mg/kg, route intraperitoneal; settings: in vivo, 0.5 h
Mus musculus [22] = test: Compound was tested for toxicity by rotarod assay method in mice 4 hours after ip administration of 600 mg/kg; A=Active; assay type: organism-based; set-up: dose 600 mg/kg, route intraperitoneal; settings: in vivo
Mus musculus [23] = test: Anticonvulsant activity against subcutaneous pentylenetetrazole induced convulsions in mice 4 hours after ip administration of 600 mg/kg; NA=No activity; assay type: functional, organism-based; set-up: dose 600 mg/kg; in short: as §2
Mus musculus [24] = test: Compound was tested for toxicity by rotarod assay method in mice 30 min after ip administration of 300 mg/kg; Active; assay type: organism-based; set-up: dose 300 mg/kg, route intraperitoneal; settings: in vivo, 0.5 h
Mus musculus [25] = test: Anticonvulsant activity against sc pentylenetetrazole-induced convulsions in mice 30 minutes after ip administration of 300 mg/kg; Active; assay type: functional, organism-based; set-up: dose 300 mg/kg; in short: as §2
Mus musculus [26] = test: Compound was tested for toxicity by rotarod assay method in mice after intraperitoneal administration after 30 minutes; assay type: functional, organism-based; in short: as §3
Mus musculus [27] = test: Compound was tested for toxicity by rotarod assay method in mice after intraperitoneal administration after 4 hours; assay type: functional, organism-based; in short: as §3
Mus musculus [28] = test: Anticonvulsant activity against subcutaneous pentylenetetrazole induced convulsions in mice after intraperitoneal administration after 4 hr at 600 mg/kg; NA=No activity; assay type: functional, organism-based; set-up: dose 600 mg/kg; in short: as §2
Mus musculus [29] = test: Compound for anticonvulsant activity against maximal electroshock (MES)-induced seizures in mice after administration; assay type: functional; in short: as §1
Mus musculus [30] = test: Anticonvulsant activity against sc pentylenetetrazole induced convulsions in mice 4 hr after ip administration of 600 mg/kg; A=Active; assay type: functional, organism-based; set-up: dose 600 mg/kg; in short: as §2

Structure (SMILES) | Anticonvulsant activity (Mus musculus [3]) | Anticonvulsant activity (Mus musculus [4]) | Anticonvulsant activity (Mus musculus [7]) | Anticonvulsant activity (Mus musculus [8]) | Anticonvulsant activity (Mus musculus [9]) | Toxicity (Mus musculus [10]) | Toxicity (Mus musculus [11]) | other results
CCc1cccc(C(C)C)c1NC(=O)c1cccc(N)c1 | inactive | inactive | – | – | – | – | – | Anticonvulsant activity (Mus musculus [1]): Active; Anticonvulsant activity (Mus musculus [2]): Active; Toxicity (Mus musculus [5]): Not Active; Toxicity (Mus musculus [6]): Not Active
Cc1cccc(NC(=O)c2ccccc2N)c1 | inactive | – | inactive | inactive | inactive | Not Active | Not Active | –
CCc1cccc(C(C)C)c1NC(=O)c1ccccc1N | inactive | – | inactive | inactive | inactive | Not Active | Not Active | –
Cc1ccc(NC(=O)c2ccccc2N)cc1C | inactive | – | inactive | inactive | inactive | Not Active | Not Active | –
Cc1ccc(C)c(NC(=O)c2ccccc2N)c1 | inactive | – | inactive | inactive | inactive | Not Active | Not Active | –
CC(C)c1ccccc1NC(=O)c1ccccc1N | inactive | – | inactive | inactive | inactive | Not Active | Not Active | –
Cc1ccc(NC(=O)c2ccccc2N)c(C)c1 | – | inactive | – | – | – | – | – | Anticonvulsant activity (Mus musculus [12]): Active; Anticonvulsant activity (Mus musculus [2]): Active; Anticonvulsant activity (Mus musculus [13]): Active; Toxicity (Mus musculus [14]): Active; Toxicity (Mus musculus [15]): Not Active
Cc1ccc(C)c(NC(=O)c2cccc(N)c2)c1 | inactive | – | inactive | inactive | inactive | Not Active | Not Active | –
Cc1ccccc1NC(=O)c1cccc(N)c1 | – | inactive | – | – | – | – | – | Anticonvulsant activity (Mus musculus [16]): Active; Anticonvulsant activity (Mus musculus [17]): Active; Anticonvulsant activity (Mus musculus [18]): Active; ED50 (Mus musculus [19]): 44.7 mg/kg; TD50 [20]: 109 mg/kg; Toxicity (Mus musculus [21]): Active; Toxicity (Mus musculus [22]): Active
Nc1ccccc1C(=O)Nc1ccccc1 | inactive | – | – | inactive | – | – | – | Anticonvulsant activity (Mus musculus [1]): Active; Anticonvulsant activity (Mus musculus [23]): inactive; Toxicity (Mus musculus [14]): Active; Toxicity (Mus musculus [15]): Not Active
Cc1cccc(C)c1NC(=O)c1ccccc1N | – | inactive | – | – | – | – | – | Anticonvulsant activity (Mus musculus [1]): Active; Anticonvulsant activity (Mus musculus [2]): Active; Toxicity (Mus musculus [24]): Active; Toxicity (Mus musculus [15]): Not Active; Anticonvulsant activity (Mus musculus [25]): Active
Cc1ccc(NC(=O)c2ccccc2N)cc1 | inactive | – | inactive | inactive | inactive | Not Active | Not Active | –
Cc1cccc(NC(=O)c2cccc(N)c2)c1C | inactive | inactive | – | inactive | – | – | – | Anticonvulsant activity (Mus musculus [12]): Active; Toxicity (Mus musculus [26]): inactive; Toxicity (Mus musculus [27]): inactive
Cc1cccc(C(C)C)c1NC(=O)c1ccccc1N | inactive | inactive | – | inactive | – | – | – | Anticonvulsant activity (Mus musculus [12]): Active; Toxicity (Mus musculus [6]): Not Active; Toxicity (Mus musculus [15]): Not Active
Cc1cc(C)cc(NC(=O)c2ccccc2N)c1 | inactive | – | inactive | inactive | inactive | Not Active | Not Active | –
Cc1ccccc1NC(=O)c1ccccc1N | – | – | – | – | – | – | – | Anticonvulsant activity (Mus musculus [1]): Active; Anticonvulsant activity (Mus musculus [2]): Active; Anticonvulsant activity (Mus musculus [13]): Active; Anticonvulsant activity (Mus musculus [28]): inactive; Toxicity (Mus musculus [24]): Active; Toxicity (Mus musculus [15]): Not Active
Cc1ccc(NC(=O)c2cccc(N)c2)c(C)c1 | inactive | – | inactive | inactive | inactive | Not Active | Not Active | –
Cc1cccc(C)c1NC(=O)c1ccc(N)cc1 [AMELTOLIDE] | – | – | – | – | – | – | – | ED50 (Mus musculus [29]): 2.6 mg/kg
Cc1ccc(NC(=O)c2cccc(N)c2)cc1 | inactive | inactive | – | – | – | – | – | Anticonvulsant activity (Mus musculus [1]): Active; Anticonvulsant activity (Mus musculus [17]): Active; Toxicity (Mus musculus [6]): Not Active; Toxicity (Mus musculus [22]): Active
Cc1cc(C)cc(NC(=O)c2cccc(N)c2)c1 | – | inactive | – | – | – | – | – | Anticonvulsant activity (Mus musculus [1]): Active; Anticonvulsant activity (Mus musculus [17]): Active; Anticonvulsant activity (Mus musculus [18]): Active; Toxicity (Mus musculus [14]): Active
Nc1cccc(C(=O)Nc2ccccc2)c1 | – | – | – | – | – | – | – | Anticonvulsant activity (Mus musculus [16]): Active; Anticonvulsant activity (Mus musculus [17]): Active; Anticonvulsant activity (Mus musculus [30]): Active; Anticonvulsant activity (Mus musculus [18]): Active; Toxicity (Mus musculus [21]): Active; Toxicity (Mus musculus [22]): Active
